24 molecules from ChEMBL document CHEMBL4130455, “Design, Synthesis, and Evaluation of Tetrahydropyrrolo[1,2-c]pyrimidines as Capsid Assembly Inhibitors for HBV Treatment” (ACS Med Chem Lett, 2017) can be followed below.

This assay has as its system Hepatitis B virus. The assay can be described thus: Antiviral activity against HBV infected in human HepG2.2.15 cells assessed as inhibition of viral DNA level incubated for 3 days followed by medium replacement measured after 3 days by RT-PCR method. Type of assay: functional, organism-based. The settings on record: HepG2.2.15, 72 h. The procedure, abridged: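 HepG2.2.15 cells seeded at 4 × 10^4 cells/well, compound exposure 3 days, then fresh medium and a further 3-day incubation. Supernatants collected and stored at −80 °C. HBV DNA extracted from supernatant and quantified by qPCR. IC50 reported as the mean of three experiments.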

On to `CCOC(=O)C1=C2CCCN2C(c2nccs2)=NC1c1ccc(F)cc1Cl` (centres undefined), for which the IC50 was 0.3 µM.

`CCOC(=O)C1=C2CCCCN2C(c2nccs2)=NC1c1ccc(F)cc1Cl` (centres undefined): the IC50 was 1.4 µM.

Turning to `CCOC(=O)C1=C2CCCN2C(c2nccs2)=NC1c1ccncc1Cl` (centres undefined), the IC50 is more than 10 µM.

As to `CCOC(=O)C1=C2CCCN2C(c2ccc(F)cn2)=NC1c1ccc(F)cc1Cl` (centres undefined), the half-inhibitory concentration (IC50) came out at 8.3 µM.

Consider `CCOC(=O)C1=C2CCCN2C(c2nccn2C)=NC1c1ccc(F)cc1Cl` (centres undefined), for which the IC50 was found to be 2 µM.

With `CCOC(=O)C1=C2C[C@H](O)CN2C(c2nccs2)=NC1c1ccc(F)cc1Cl` (some centres undefined), the IC50 was determined as 320 µM.

Take `CCOC(=O)C1=C2CCC(C)N2C(c2nccs2)=NC1c1ccc(F)cc1Cl` (centres undefined): the concentration for half-maximal inhibition (IC50) is 8000 µM.

As for `CCOC(=O)C1=C2CCCN2C(c2nccs2)=NC1c1ccc(F)c(F)c1` (centres undefined), the IC50 turned out to be 0.43 µM.

Consider `CCOC(=O)C1=C2CCCN2C(c2nccs2)=NC1c1ccc(F)cc1C` (centres undefined), for which the IC50 came out at 0.45 µM.

With `CCOC(=O)C1=C2CCCN2C(c2ncco2)=NC1c1ccc(F)cc1Cl` (centres undefined), the IC50 was determined as 6.3 µM.

Consider `CCOC(=O)C1=C2CCCN2C(c2nccs2)=NC1c1cnn(C)c1` (centres undefined), for which the concentration for half-maximal inhibition (IC50) was more than 10 µM.

As to `CCOC(=O)C1=C2CCCN2C(N2CCOCC2)=NC1c1ccc(F)cc1Cl` (centres undefined), the half-maximal inhibitory concentration (IC50) was more than 10 µM.

`CCOC(=O)C1=C2COCCN2C(c2nccs2)=NC1c1ccc(F)cc1Br` (centres undefined): the concentration for half-maximal inhibition (IC50) turned out to be 2.5 µM.

For the molecule `CCOC(=O)C1=C2CCCN2C(c2nccs2)=NC1c1ccc(F)cc1Br` (centres undefined), the IC50 was 0.21 µM.

Regarding `CCOC(=O)C1=C2CN(S(C)(=O)=O)CCN2C(c2nccs2)=NC1c1ccc(F)cc1Br` (centres undefined), the IC50 stood at 0.81 µM.

On to `COC(=O)C1=C2C[C@@H](NC(=O)OC(C)(C)C)CN2C(c2nccs2)=N[C@H]1c1ccc(F)cc1Cl`, for which the 50% inhibitory concentration (IC50) came to 50 µM.

As to `CCOC(=O)C1=C2CCCN2C(C2CC2)=NC1c1ccc(F)cc1Cl` (centres undefined), the half-inhibitory concentration (IC50) is more than 10 µM.

`CCOC(=O)C1=C2CCN2C(c2nccs2)=NC1c1ccc(F)cc1Cl` (centres undefined): the IC50 amounted to 4.1 µM.

In the case of `CCOC(=O)C1=C2CN(C(C)=O)CCN2C(c2nccs2)=NC1c1ccc(F)cc1Br` (centres undefined), the IC50 came to 0.77 µM.

Take `CCOC(=O)C1=C2CCCN2C(c2nccs2)=NC1c1cccc(F)c1Cl` (centres undefined): the concentration for half-maximal inhibition (IC50) came to 0.31 µM.

Turning to `CCOC(=O)C1=C2C[C@@H](NS(C)(=O)=O)CN2C(c2nccs2)=N[C@H]1c1ccc(F)cc1Cl`, the half-inhibitory concentration (IC50) came to 70 µM.

In the case of `CCOC(=O)C1=C2CCCN2C(c2nccs2)=NC1c1ncc(F)cc1F` (centres undefined), the half-maximal inhibitory concentration (IC50) is more than 10 µM.

Take `CONC(=O)C1=C2CCCN2C(c2nccs2)=NC1c1ccc(F)cc1Cl` (centres undefined): the half-inhibitory concentration (IC50) was 5 µM.

With `COC(=O)C1=C2C[C@@H](NS(C)(=O)=O)CN2C(c2nccs2)=N[C@H]1c1ccc(F)cc1Cl`, the concentration for half-maximal inhibition (IC50) was 0.06 µM.

In general, IC50 refers to the midpoint of a concentration-inhibition curve.
